# Assay results taken from ChEMBL document CHEMBL3098028, “Synthesis and in vitro and in vivo pharmacological evaluation of new 4-aminoquinoline-based compounds” (ACS Med Chem Lett, 2013).
# Experiments:
# [1] = Kinetic solubility of the compound in 0.01 M HCl at pH 2 after 2 hrs by HPLC analysis; type: physicochemical; settings: read-out: Kinetic_solubility
# [2] = Drug metabolism in hepatocytes (unknown origin) assessed as 2-(5-((4-chlorophenyl)(2-(7-chloroquinolin-4-ylamino)ethylamino)methyl)-1H-tetrazol-1-yl)-2-methylpropan-1-ol level at 5 uM after 6 hrs by LC-MS/MS analysis; type: ADME, cell-based, Hepatocyte
# Cytochrome P450 2A6 = target: T1, Cytochrome P450 2A6 (Homo sapiens, UniProt P11509); assay: Inhibition of CYP2A6 in human liver microsomes assessed as coumarin 7-hydroxylation after 20 mins by LC-MS/MS analysis; type: ADME
# T1 sequence (P11509 whole entry): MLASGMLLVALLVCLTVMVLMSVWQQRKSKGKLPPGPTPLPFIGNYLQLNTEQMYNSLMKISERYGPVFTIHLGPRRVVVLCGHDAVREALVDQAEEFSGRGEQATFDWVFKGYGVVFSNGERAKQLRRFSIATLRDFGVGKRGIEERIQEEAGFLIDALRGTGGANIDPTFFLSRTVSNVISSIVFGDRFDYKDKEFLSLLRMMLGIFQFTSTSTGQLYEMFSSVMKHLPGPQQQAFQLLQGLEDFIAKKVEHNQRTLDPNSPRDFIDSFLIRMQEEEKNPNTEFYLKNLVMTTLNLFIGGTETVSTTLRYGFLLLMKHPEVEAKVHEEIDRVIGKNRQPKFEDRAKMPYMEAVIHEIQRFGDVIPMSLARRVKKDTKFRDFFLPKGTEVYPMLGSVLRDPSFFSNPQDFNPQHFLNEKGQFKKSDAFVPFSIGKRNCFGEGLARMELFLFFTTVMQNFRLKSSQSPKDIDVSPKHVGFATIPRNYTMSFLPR
# Cytochrome P450 2C9 = Cytochrome P450 2C9 (Homo sapiens, UniProt P11712); assay: Inhibition of CYP2C9 in human liver microsomes assessed as diclofenac 4'-hydroxylation after 20 mins by LC-MS/MS analysis; type: ADME
# Cytochrome P450 2C9, sequence (P11712 whole entry): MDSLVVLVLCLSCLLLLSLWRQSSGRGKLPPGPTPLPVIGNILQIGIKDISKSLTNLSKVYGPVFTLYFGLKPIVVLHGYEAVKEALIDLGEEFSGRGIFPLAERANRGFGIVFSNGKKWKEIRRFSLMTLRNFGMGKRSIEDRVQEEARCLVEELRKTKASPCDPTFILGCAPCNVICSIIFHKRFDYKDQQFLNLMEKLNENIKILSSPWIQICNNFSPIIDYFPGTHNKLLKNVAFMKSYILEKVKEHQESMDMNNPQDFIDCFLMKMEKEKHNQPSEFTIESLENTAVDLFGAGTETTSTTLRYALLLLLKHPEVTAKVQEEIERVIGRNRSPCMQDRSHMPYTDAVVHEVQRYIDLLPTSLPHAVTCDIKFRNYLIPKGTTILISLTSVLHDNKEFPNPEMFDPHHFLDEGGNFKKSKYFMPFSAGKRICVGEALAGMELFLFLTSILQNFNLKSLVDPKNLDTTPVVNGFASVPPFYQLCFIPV
# Plasmodium falciparum = assay: Antiplasmodial activity against chloroquine-resistant Plasmodium falciparum W2 after 24 hrs by [3H]hypoxanthine incorporation assay; type: functional, organism-based
# Summary of the method: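 Antiplasmodial testing was done at the Swiss Tropical and Public Health Institute. Chloroquine, the reference drug, was tested as its diphosphate salt.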
# Cytochrome P450 3A4 = Cytochrome P450 3A4 (Homo sapiens, UniProt P08684); assay: Inhibition of CYP3A4 in human liver microsomes assessed as midazolam 1'-hydroxylation and testosterone 6beta-hydroxylation after 20 mins by LC-MS/MS analysis; type: ADME
# Cytochrome P450 3A4, sequence (P08684 whole entry): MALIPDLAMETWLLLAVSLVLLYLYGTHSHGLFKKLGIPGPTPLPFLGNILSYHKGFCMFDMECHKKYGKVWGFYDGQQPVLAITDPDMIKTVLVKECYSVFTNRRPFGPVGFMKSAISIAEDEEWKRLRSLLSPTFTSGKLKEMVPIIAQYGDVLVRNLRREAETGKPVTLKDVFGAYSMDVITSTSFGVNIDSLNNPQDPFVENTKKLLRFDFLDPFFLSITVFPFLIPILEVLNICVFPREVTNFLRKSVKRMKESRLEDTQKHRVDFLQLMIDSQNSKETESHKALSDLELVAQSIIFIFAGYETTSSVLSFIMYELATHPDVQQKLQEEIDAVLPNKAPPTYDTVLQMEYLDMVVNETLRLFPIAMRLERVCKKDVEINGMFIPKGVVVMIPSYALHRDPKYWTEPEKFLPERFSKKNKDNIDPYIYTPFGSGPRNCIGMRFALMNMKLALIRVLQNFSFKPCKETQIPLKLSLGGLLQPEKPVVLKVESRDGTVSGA
smiles,measurement,setting,value
CC(C)(C)n1nnnc1C(NCCNc1ccnc2cc(Cl)ccc12)c1ccc(Cl)cc1 (stereo unspecified),solubility kinetic at 2 h,[1],> 200 µM
same,Drug metabolism,[2],Active
same,IC50,Cytochrome P450 2A6,> 20000 nM
same,IC50,Cytochrome P450 2C9,8910 nM
same,IC50,Plasmodium falciparum,25.5 nM
same,IC50,Cytochrome P450 3A4,80 nM
